Screening results as filed in PubChem BioAssay.
The sample as a whole holds a higher share of hits than the screen did.
A1 apoptosis 2 – compounds inhibiting A1, read as caspase activation; MEF A1-2A-BIM cells, caspase-Glo luminescence, 3 h; percent of clofoctol response, DMSO zero; caspase activation, % (concentration not given with the values); 24,000 tested, under 10 active; AID 2465; in the data active means caspase activation above about 5.9%
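Evaluation: Caspase-3/7 activity from luminescence increase | Assay system: A1-2A-BIM mouse embryonic fibroblasts | Quantity: 2500 MEF cells/well | Medium: RPMI-1640 plus 10% FBS | Detection: Caspase-Glo 3/7 luminescence, 1 h at room temperature | Dosing: 50 nL compound per well, pinned | Timing: Cells settled overnight, compound exposure 3 h at 37 °C, 5% CO2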
T cruzi HTS – inhibitors of intracellular Trypanosoma cruzi; 4.9% of 22,000 active; intracellular Trypanosoma cruzi in host cells, plate reader; activity score (inhibition), % at 5.01 µM; AID 651903; in the data active means activity score above about 55%;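 further: parasites and compound incubated about four days before reading; 0% = median of neutral control wells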
INS-1E rescue – rescue of cytokine-induced death in INS-1E beta cells. INS-1E cytokine-induced death, ATP luminescence, 48 h; normalised: neutral wells 0, positive control 100. protection from cytokine-induced ATP loss, % at 10 µM. 0.1% of 20,000 active. AID 488910;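 active means mean replicate protection from cytokine-induced ATP loss at least 50% and at least 75% of replicates each reaching 50%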
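assay system = INS-1E rat insulinoma cells | amount = 8000 cells per well | medium = phenol-red-free RPMI with 5% fetal bovine serum | doses = one compound concentration, pin transfer | timing = 48 h cytokine plus compound treatment, 10 min reagent incubation | also added = IL-1β, TNF-α and IFN-γ cytokine mix | signal = CellTiter-Glo luminescence measuring cellular ATP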
Numbers without * were called inactive; nt = no result given.

SMILES | A1 apoptosis 2 | T cruzi HTS | INS-1E rescue
COc1ccc([Si](C)(C)[C@@H]2[C@@H](CCO)O[C@]3(C(=O)N(C)c4ccccc43)[C@H]2C)cc1 | 2 | nt | nt
C[C@@H]1CN([C@H](C)CO)C(=O)Cc2cc(NS(=O)(=O)c3ccc(Cl)cc3)ccc2O[C@@H]1CN(C)Cc1ccc2c(c1)OCO2 | nt | 60* | -11
C[C@@H]1CN([C@@H](C)CO)C(=O)c2cc(NS(=O)(=O)c3ccc(Cl)cc3)ccc2O[C@@H](C)CCCCO[C@@H]1CN(C)Cc1ccc(C(F)(F)F)cc1 | 1 | nt | nt
Cc1noc(C)c1NC(=O)N(C)C[C@H]1OCCCC[C@H](C)Oc2ccc(NC(=O)c3ccncc3)cc2C(=O)N([C@H](C)CO)C[C@@H]1C | 1 | nt | nt
C[C@H]1CN([C@@H](C)CO)C(=O)c2cccc(NC(=O)c3nc4ccccc4s3)c2O[C@H]1CN(C)Cc1ccccc1 | nt | 12 | -17
C[C@@H]1CN([C@H](C)CO)C(=O)Cc2cc(NS(=O)(=O)c3ccc(F)cc3)ccc2O[C@H]1CN(C)Cc1ccc(C(F)(F)F)cc1 | 1 | 48 | -13
C[C@H]1CN([C@@H](C)CO)C(=O)c2cc(NC(=O)Nc3ccc(C(F)(F)F)cc3)ccc2O[C@H]1CN(C)Cc1ccc(Oc2ccccc2)cc1 | nt | 80* | -41
C[C@H](CO)N1C[C@H](C)[C@@H](CN(C)Cc2ccccc2)Oc2ccc(NS(=O)(=O)c3ccc(Cl)cc3)cc2CC1=O | -1 | nt | nt
COc1ccc(NC(=O)Nc2cccc3c2O[C@@H](CN(C)Cc2ccc(C(F)(F)F)cc2)[C@H](C)CN([C@H](C)CO)C3=O)cc1 | nt | 5 | -6
C[C@@H]1CN([C@@H](C)CO)C(=O)c2cccc(NC(=O)CCCCCC(=O)Nc3ccccc3N)c2O[C@@H]1CN(C)S(=O)(=O)c1ccc(Cl)cc1 | 0 | 56* | -18
C[C@H](CO)N1C[C@H](C)[C@H](CN(C)Cc2ccc3c(c2)OCO3)OCCCC[C@H](C)Oc2ccc(NC(=O)Nc3ccccc3)cc2C1=O | 1 | nt | nt
C[C@H]1CN([C@@H](C)CO)C(=O)c2cc(NC(=O)Nc3ccc(F)cc3)ccc2O[C@H]1CN(C)Cc1ccc(C(=O)Nc2ccccc2N)cc1 | 0 | 51 | -4
C[C@H]1CN([C@@H](C)CO)C(=O)Cc2cc(NS(=O)(=O)c3ccc(Cl)cc3)ccc2O[C@H]1CN(C)Cc1ccccc1 | nt | 76* | -5
CC1=C(SCCO)C(=O)c2ccccc2C1=O | -1 | nt | nt
C[C@@H]1CCCCO[C@H](CN(C)C(=O)Nc2ccc3c(c2)OCO3)[C@@H](C)CN([C@H](C)CO)C(=O)c2cc(NC(=O)Nc3ccc(C(F)(F)F)cc3)ccc2O1 | nt | 76* | -35
C[C@@H]1CN([C@H](C)CO)C(=O)c2cc(NS(=O)(=O)c3ccc(Cl)cc3)ccc2O[C@H]1CN(C)Cc1ccc(C(F)(F)F)cc1 | 1 | 47 | -32
C[C@H]1CN([C@@H](C)CO)C(=O)Cc2cc(NS(=O)(=O)c3ccccc3)ccc2O[C@H]1CN(C)Cc1ccc(Oc2ccccc2)cc1 | -1 | 39 | -56
C[C@@H]1CN([C@@H](C)CO)C(=O)c2cc(NS(=O)(=O)c3ccc(Cl)cc3)ccc2O[C@@H]1CN(C)Cc1ccc(-c2ccccc2)cc1 | 1 | 69* | -52
C[C@H](CO)N1C[C@H](C)[C@H](CN(C)C(=O)NC2CCCCC2)Oc2c(NC(=O)c3ccc(-c4nccs4)cc3)cccc2C1=O | -2 | -23 | 10
C[C@H]1CN([C@@H](C)CO)C(=O)c2cc(NS(=O)(=O)c3ccccc3)ccc2O[C@H]1CN(C)S(=O)(=O)c1ccc(Cl)cc1 | 2 | -7 | 0
Cc1ccc(S(=O)(=O)N(C)C[C@H]2Oc3ccc(NC(=O)CCCN(C)C)cc3C(=O)N([C@H](C)CO)C[C@H]2C)cc1 | 0 | -6 | 4
C[C@H]1CCCCO[C@H](CN(C)C(=O)Nc2ccc(C(F)(F)F)cc2)[C@@H](C)CN([C@@H](C)CO)C(=O)c2cc(NC(=O)Cc3ccccc3)ccc2O1 | 1 | nt | nt
C[C@H](CO)N1C[C@H](C)[C@@H](CN(C)S(=O)(=O)c2ccc(-c3ccccc3)cc2)OCc2cnnn2CCCC1=O | 1 | 80* | nt
COc1ccc(S(=O)(=O)Nc2ccc3c(c2)CC(=O)N([C@H](C)CO)C[C@@H](C)[C@@H](CN(C)Cc2ccc(-c4ccccc4)cc2)O3)cc1 | 1 | 72* | -16
C[C@H](CO)N1C[C@H](C)[C@@H](CN(C)C(=O)Nc2ccc3c(c2)OCO3)Oc2c(NC(=O)C3CCCCC3)cccc2C1=O | -1 | -3 | 1
C[C@H]1CN([C@@H](C)CO)C(=O)c2cccc(NC(=O)Nc3ccc(C(F)(F)F)cc3)c2O[C@H]1CN(C)Cc1ccc(C(F)(F)F)cc1 | nt | 63* | -55
C[C@H]1CN([C@@H](C)CO)C(=O)Cc2cc(N(C)C)ccc2O[C@@H]1CN(C)Cc1ccc2c(c1)OCO2 | nt | 64* | -5
Cc1noc(C)c1NC(=O)Nc1cccc2c1O[C@@H](CN(C)Cc1ccc3c(c1)OCO3)[C@H](C)CN([C@H](C)CO)C2=O | -1 | 16 | 3
